The nature of this data set: Pharmacokinetic study after single oral dose in rabbits. The class given is in vivo. The conditions noted are these: male, rabbit, plasma, 2.58 mg/kg. The method, boiled down: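 Twelve healthy fasted male rabbits (≈1.5 kg), 12 h fast, two groups. Single oral dose suspended in CMC: 2.58 mg/kg parent drug, or 6.45 mg/kg conjugate (2.58 mg/kg drug-equivalent). Water after 1 h. Plasma deproteinised with acetonitrile and filtered, then HPLC-UV at 248 nm (acetonitrile:water 50:50, isocratic, 1 mL/min) against a 1–50 μg/mL standard curve. AUC by linear trapezoidal method.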

In the case of `CC(C(=O)O)c1ccc(-c2ccccc2)c(F)c1` (stereo not shown) [Standard FLB, 2-(3-fluoro-4-phenylphenyl)propionic acid], the AUC(0-inf) is 190 ± 4 µg·h/mL, the maximum concentration (Cmax) was determined as 37300 ng/mL, the half-life was 4.6 ± 0.19 h and the k el is 4.17e-05 s⁻¹.

These data come from PMC7335720 (Saudi Pharmaceutical Journal : SPJ, 2020).
